Laboratory results from ChEMBL document CHEMBL1128298, “Synthesis and evaluation of pharmacological and pharmacokinetic properties of monopropyl analogs of 5-, 7-, and 8-[[(trifluoromethyl)sulfonyl]oxy]-2-aminotetralins: central dopamine and serotonin receptor activity” (J Med Chem, 1995).
Active and inactive are the calls of the source. The rule behind the calls is not given here.

Legend:
[1] = biological target: T1, 5-hydroxytryptamine receptor 1A (Mus musculus, UniProt Q64264); assay: In vitro binding affinity towards 5-hydroxytryptamine 1A receptor by using [3H]-8-OH-DPAT as radioligand
T1 sequence (Q64264 whole entry): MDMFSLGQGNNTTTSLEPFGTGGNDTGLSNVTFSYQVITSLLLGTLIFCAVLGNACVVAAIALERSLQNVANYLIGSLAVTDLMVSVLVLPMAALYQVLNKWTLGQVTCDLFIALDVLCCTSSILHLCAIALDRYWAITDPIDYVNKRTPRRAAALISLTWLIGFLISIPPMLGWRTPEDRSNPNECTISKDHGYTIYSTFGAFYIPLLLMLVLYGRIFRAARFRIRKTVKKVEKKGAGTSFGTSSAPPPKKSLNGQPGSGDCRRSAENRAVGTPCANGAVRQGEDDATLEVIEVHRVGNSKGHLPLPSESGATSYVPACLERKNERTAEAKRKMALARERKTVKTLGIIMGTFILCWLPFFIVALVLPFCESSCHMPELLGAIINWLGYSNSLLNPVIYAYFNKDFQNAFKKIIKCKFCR
Procedure, shortened: (§1)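 Radioligand competition binding at cloned mammalian receptors expressed in CHO-K1 cells, 1 h at room temperature, pH 7.4. Ligands: 5-HT1A [3H]-8-OH-DPAT 1 nM in 50 mM Tris/10 mM MgCl2. 5-HT1Dα/β [3H]-5-HT 1.7 nM in Tris/MgCl2/EDTA/0.1% ascorbate. D2 [3H]U86170 1 nM in 20 mM HEPES/10 mM MgSO4. D3 [3H]spiperone 0.5 nM in HEPES/MgCl2/NaCl/EDTA. Filtration and scintillation counting; 11 concentrations in duplicate; IC50 by nonlinear fit converted to Ki via Cheng–Prusoff.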

[2] = biological target: T2, 5-hydroxytryptamine receptor 1D (Homo sapiens, UniProt P28221); assay: In vitro binding affinity towards 5-hydroxytryptamine 1D receptor alpha by using [3H]-5-HT as radioligand
[3] = biological target: T2, 5-hydroxytryptamine receptor 1D; assay: In vitro binding affinity towards 5-hydroxytryptamine 1D receptor alpha by using [3H]5-HT as radioligand
[4] = Plasma clearance was determined for the compound in rats; format: ADME, organism-based; conditions: rat
Procedure, shortened: (§2)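 Rats with arterial catheters, dosed 24 h after surgery. Dosing po by gavage after 18 h fast, or iv; doses 25 µmol/kg po and 5 µmol/kg iv. Blood sampled 5 min–12 h and analysed by GC-MS after dichloromethane extraction at pH 11, in duplicate. Bioavailability from po/iv AUC ratio; half-life estimated graphically from the elimination phase after oral dosing.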

[5] = Oral bioavailability in rat; format: ADME, organism-based; conditions: in vivo; procedure, shortened: as §2
[6] = Plasma half life was determined in rats; format: ADME, organism-based; conditions: rat; procedure, shortened: as §2
D(2) dopamine receptor [7] = biological target: T3, D(2) dopamine receptor (Homo sapiens, UniProt P14416)
D(3) dopamine receptor = D(3) dopamine receptor (Homo sapiens, UniProt P35462); assay: In vitro binding affinity towards Dopamine receptor D3 by using [3H]spiperone as radioligand
Procedure, shortened: as §1, with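 “7.4.” for “7.4. Ligands: 5-HT1A [3H]-8-OH-DPAT 1 nM in 50 mM Tris/10 mM MgCl2. 5-HT1Dα/β [3H]-5-HT 1.7 nM in Tris/MgCl2/EDTA/0.1% ascorbate.”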

Rattus norvegicus [8] = assay: […] decrease in the accumulation of DOPA (3,4-dihydroxyphenylalanine) in rat striatal brain; partial response at 50 uM/Kg; format: functional, organism-based
Procedure, shortened: (§3)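 Male Sprague-Dawley rats (200–300 g) pretreated with reserpine 5 mg/kg sc 18 h before test drug. Test drug sc 60 min and NSD 1015 30 min before decapitation. DOPA and 5-HTP in limbic, striatal and hemispheral brain areas determined by HPLC with electrochemical detection. ED50 (µmol/kg) is the dose producing half-maximal decrease, from sigmoidal fit to dose–response curves, with 95% confidence limits.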

Rattus norvegicus [9] = assay: […] decrease in the accumulation of DOPA (3,4-dihydroxyphenylalanine) in rat limbic brain; partial response at 50 uM/Kg; format: functional, organism-based; procedure, shortened: as §3
Rattus norvegicus [10] = species: Rattus norvegicus; assay: […] decrease in the accumulation of 5-HTP (5-Hydroxytryptophan) in rat hemispheral brain; format: functional; procedure, shortened: as §3
Rattus norvegicus [11] = assay: […] decrease in the accumulation of DOPA (3,4-dihydroxyphenylalanine) in rat hemispheral brain; partial response at 50 uM/Kg; format: functional, organism-based; procedure, shortened: as §3
D(2) dopamine receptor [12] = biological target: T3, D(2) dopamine receptor; assay: In vitro binding affinity towards Dopamine receptor D2 by using [3H]spiperone as radioligand
[13] = biological target: T2, 5-hydroxytryptamine receptor 1D; assay: In vitro binding affinity towards 5-HT1D alpha receptor by using [3H]5-HT as radioligand; procedure, shortened: as §1
D(2) dopamine receptor [14] = biological target: T3, D(2) dopamine receptor; assay: In vitro binding affinity towards dopamine D2 receptor by using [3H]U-86170 as radioligand; procedure, shortened: as §1
Rattus norvegicus [15] = assay: uM/kg; format: functional
Rattus norvegicus [16] = species: Rattus norvegicus; assay: post-synaptic activity was determined by locomotor activity (LMA) in reserpine pretreated rats and no. of counts/30 min was reported (***p<0.005); format: functional
Rattus norvegicus [17] = assay: (§4) […] decrease in the accumulation of 5-HTP (5-uM/Kg; format: functional, organism-based
Rattus norvegicus [18] = assay: […] decrease in the accumulation of DOPA (3,4-dihydroxyphenylalanine) in rat striatal brain;Inactive at 50 uM/Kg; format: functional, organism-based; procedure, shortened: as §3
Rattus norvegicus [19] = assay: […] decrease in the accumulation of DOPA (3,4-dihydroxyphenylalanine) in rat limbic brain;Inactive at 50 uM/Kg; format: functional, organism-based; procedure, shortened: as §3
Rattus norvegicus [20] = assay: as §4; format: functional, organism-based; remark: listed apart in the source
Rattus norvegicus [21] = assay: […] decrease in the accumulation of DOPA (3,4-dihydroxyphenylalanine) in rat hemispheral brain;Inactive at 50 uM/Kg; format: functional, organism-based; procedure, shortened: as §3
Rattus norvegicus [22] = species: Rattus norvegicus; assay: post-synaptic activity was determined by locomotor activity (LMA) in Non pretreated rats; format: functional
Procedure, shortened: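 Nonpretreated male Sprague-Dawley rats; test drug sc in the neck or po by gavage, n = 4. Placed singly in photocell motility meters immediately after dosing; activity recorded for 30 min. Results expressed as percent of saline controls.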

Rattus norvegicus [23] = assay: […] decrease in the accumulation of 5-HTP (5-Hydroxytryptophan) in non pretreated rat striatal brain at dose 0.25 umol/kg; format: functional; design: scale not given: the % may be the effect or the level left
Procedure, shortened: (§5)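 Male Sprague-Dawley rats (200–300 g) without reserpine. Test drug sc, or po by gavage after 18 h fast. NSD 1015 decarboxylase inhibition before decapitation. DOPA and 5-HTP in limbic and striatal regions measured by HPLC-electrochemical detection. Results given as percent of saline controls, mean ± SEM, n = 16 controls and 4 treated.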

Rattus norvegicus [24] = assay: […] decrease in the accumulation of DOPA (3,4-dihydroxyphenylalanine) in non pretreated rat striatal brain at dose 0.25 umol/kg; format: functional; design: scale not given: the % may be the effect or the level left; procedure, shortened: as §5
Rattus norvegicus [25] = assay: […] decrease in the accumulation of 5-HTP (5-Hydroxytryptophan) in non pretreated rat limbic brain at dose 0.25 umol/kg; format: functional; design: scale not given: the % may be the effect or the level left; procedure, shortened: as §5
Rattus norvegicus [26] = assay: […] decrease in the accumulation of DOPA (3,4-dihydroxyphenylalanine) in non pretreated rat limbic brain at dose 0.25 umol/kg; format: functional; design: scale not given: the % may be the effect or the level left; procedure, shortened: as §5
Rattus norvegicus [27] = species: Rattus norvegicus; assay: […] decrease in the accumulation of 5-HTP (5-Hydroxytryptophan) in rat striatal brain; format: functional; procedure, shortened: as §3
Rattus norvegicus [28] = assay: behavioral syndrome(flat body posture and forepaw treading) at 0.25 µmol/kg
Rattus norvegicus [29] = assay: behavioral syndrome(flat body posture and forepaw treading) at 0.25 umol/Kg

T3 sequence (P14416 whole entry): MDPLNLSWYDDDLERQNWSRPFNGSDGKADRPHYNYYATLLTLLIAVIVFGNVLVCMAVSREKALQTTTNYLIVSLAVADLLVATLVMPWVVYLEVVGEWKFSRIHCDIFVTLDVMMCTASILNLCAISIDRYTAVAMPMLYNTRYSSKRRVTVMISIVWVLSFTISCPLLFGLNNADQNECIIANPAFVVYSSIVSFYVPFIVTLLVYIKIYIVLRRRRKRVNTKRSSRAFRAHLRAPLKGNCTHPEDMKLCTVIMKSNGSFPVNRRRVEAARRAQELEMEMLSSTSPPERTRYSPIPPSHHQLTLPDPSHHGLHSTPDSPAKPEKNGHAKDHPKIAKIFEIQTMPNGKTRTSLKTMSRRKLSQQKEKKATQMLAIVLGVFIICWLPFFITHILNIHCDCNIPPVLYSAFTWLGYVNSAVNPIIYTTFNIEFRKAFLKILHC
T2 sequence (P28221 whole entry): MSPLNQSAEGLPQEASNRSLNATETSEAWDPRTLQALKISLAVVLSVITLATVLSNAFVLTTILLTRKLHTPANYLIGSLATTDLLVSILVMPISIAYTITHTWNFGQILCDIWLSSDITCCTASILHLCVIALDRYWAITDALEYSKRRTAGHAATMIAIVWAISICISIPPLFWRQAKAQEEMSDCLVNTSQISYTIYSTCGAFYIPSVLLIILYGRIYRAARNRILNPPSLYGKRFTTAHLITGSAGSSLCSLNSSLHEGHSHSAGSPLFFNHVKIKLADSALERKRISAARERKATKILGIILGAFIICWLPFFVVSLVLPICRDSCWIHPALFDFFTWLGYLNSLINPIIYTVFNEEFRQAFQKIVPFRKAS
D(3) dopamine receptor, sequence (P35462 whole entry): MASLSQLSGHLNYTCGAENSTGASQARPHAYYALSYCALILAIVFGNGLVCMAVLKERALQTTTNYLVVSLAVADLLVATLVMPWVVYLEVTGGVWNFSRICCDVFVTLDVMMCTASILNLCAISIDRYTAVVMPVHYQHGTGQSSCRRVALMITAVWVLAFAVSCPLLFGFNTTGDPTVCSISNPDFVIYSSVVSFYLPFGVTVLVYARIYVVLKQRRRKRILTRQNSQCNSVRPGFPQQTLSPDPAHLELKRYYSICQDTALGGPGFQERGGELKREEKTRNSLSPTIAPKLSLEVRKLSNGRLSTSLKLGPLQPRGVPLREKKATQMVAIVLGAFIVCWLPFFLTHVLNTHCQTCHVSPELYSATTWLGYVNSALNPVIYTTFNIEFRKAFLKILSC

SMILES | Ki [1] [nM] | Ki [2] [nM] | Ki [3] [nM] | bioavailability [5] [%] | half-life [6] [h] | Ki (D(2) dopamine receptor [7]) [nM] | Ki (D(3) dopamine receptor) [nM] | ED50 (Rattus norvegicus [8]) | ED50 (Rattus norvegicus [9]) | ED50 (Rattus norvegicus [10]) [µmol/kg] | ED50 (Rattus norvegicus [11]) | Ki (D(2) dopamine receptor [12]) [nM] | No. of rats displaying DA syndrome (Rattus norvegicus [15]) | further results
CCCN(CCC)C1CCc2cccc(OS(=O)(=O)C(F)(F)F)c2C1 (racemic) | 0.8 | 127 | 12 | 11.2 | 1.5 | 62 | 273 | Weak activity | Weak activity | 13.8 | Weak activity | > 413 | – | clearance [4]: 57 mL/min/kg
CCCN[C@@H]1CCc2ccc(OS(=O)(=O)C(F)(F)F)cc2C1.Cl | 222 | 340 | – | – | – | – | 359 | – | – | – | – | – | 4 | Ki [13]: 125 nM; Ki (D(2) dopamine receptor [14]): 50 nM; Counts/30 min (Rattus norvegicus [16]): 2153; ED50 (Rattus norvegicus [17]): Weak activity; ED50 (Rattus norvegicus [18]): inactive; ED50 (Rattus norvegicus [19]): inactive; ED50 (Rattus norvegicus [20]): Weak activity; ED50 (Rattus norvegicus [21]): inactive
CCCNC1CCc2cccc(OS(=O)(=O)C(F)(F)F)c2C1 (racemic) | 2.8 | – | 15 | – | – | 108 | 691 | – | – | – | – | > 413 | – | –
CCCN(CCC)[C@@H]1CCc2cccc(O)c2C1 | 0.5 | – | – | 2.4 | 1.2 | – | – | Weak activity | Weak activity | 0.05 | Weak activity | – | 0 | Locomotor activity (% of saline control) (Rattus norvegicus [22]): 64%; Control (Rattus norvegicus [23]): 48%; Control (Rattus norvegicus [24]): 80%; Control (Rattus norvegicus [25]): 50%; Control (Rattus norvegicus [26]): 94%; ED50 (Rattus norvegicus [27]): 0.047 µmol/kg; No. of rats with 5-HT syndrome (Rattus norvegicus [28]): 4; No. of rats with 5-HT syndrome (Rattus norvegicus [29]): 4
